ChEMBL document CHEMBL1146234, “Synthesis and biological evaluation of N-pyrazolyl-N'-alkyl/benzyl/phenylureas: a new class of potent inhibitors of interleukin 8-induced neutrophil chemotaxis” (J Med Chem, 2007)
Active and inactive are the calls of the source. The rule behind the calls is not given here.

Key:
Neutrophil [1] = assay: Cytotoxicity against human neutrophils assessed as viable cells after 2 hrs; format: functional; set-up: concentration or dose not given beside the values
Summary of the method: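 Human neutrophils (2 × 10⁶/mL) from healthy donors were incubated 2 h at 37 °C under CO₂ in HBSS:PBS (3:1) with 1 mg/mL BSA, with compounds. Membrane integrity was read by fluorescein diacetate/ethidium bromide staining for 10 min at room temperature, under UV dark-field microscopy. Green cells were scored viable; red nuclei were scored necrotic.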

Neutrophil [2] = assay: Inhibition of IL8-induced neutrophil chemotaxis after 45 mins by Boyden chamber assay; format: functional, cell-based; conditions: Homo sapiens, 0.75 h
Summary of the method: (§1)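 Leading-front Boyden assay with donor neutrophils. Cells were preincubated 15 min at room temperature ± compound. Then 4 × 10⁵ cells were placed above a 3 µm cellulose ester filter, with IL8 or fMLP below. After 45 min at 37 °C, filters were hematoxylin-stained and the leading-front distance was read at ×400, 5 fields per filter, in duplicate. Net migration = stimulated minus spontaneous. IC₅₀ came from nonlinear regression, ≥3 experiments.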

Neutrophil [3] = assay: Inhibition of fMLP-induced neutrophil chemotaxis after 45 mins by Boyden chamber assay; format: functional, cell-based; conditions: Homo sapiens; summary of the method: as §1
Mus musculus [4] = assay: Inhibition of peritoneal granulocyte count in zymosan-induced Swiss mouse peritoneal fluid at 1 mg/kg, po; format: functional
Summary of the method: (§2)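 Male Swiss mice (25-30 g), fasted 16 h, n = 8 per group, were dosed orally 1 h before i.p. zymosan (5 mg/mL, 0.2 mL). Dexamethasone 1 mg/kg os served as reference. At 4 h, peritoneal lavage used 3 mL PBS with 3 mM EDTA. Total leukocytes were counted in a Neubauer chamber (Türk 1:100), with differentials by light microscopy. Counts were compared with vehicle by Student's t-test.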

Mus musculus [5] = assay: Percentage of granulocytes in zymosan-induced Swiss mouse peritoneal fluid at 1 mg/kg, po
Mus musculus [6] = assay: Percentage of monocytes in zymosan-induced Swiss mouse peritoneal fluid at 1 mg/kg, po
Mus musculus [7] = assay: Percentage of lymphocytes in zymosan-induced Swiss mouse peritoneal fluid at 1 mg/kg, po
Mus musculus [8] = assay: Inhibition of peritoneal cell count in zymosan-induced Swiss mouse peritoneal fluid at 1 mg/kg, po; format: functional; conditions: read-out: Inhibition; summary of the method: as §2
Mus musculus [9] = assay: Lymphocyte percentage in zymosan-induced Swiss mouse peritoneal fluid at 100 mg/kg, po
Mus musculus [10] = assay: Granulocyte percentage in zymosan-induced Swiss mouse peritoneal fluid at 100 mg/kg, po
Mus musculus [11] = assay: Monocyte percentage in zymosan-induced Swiss mouse peritoneal fluid at 100 mg/kg, po
Mus musculus [12] = assay: Inhibition of peritoneal cell count in zymosan-induced Swiss mouse peritoneal fluid at 100 mg/kg, po; format: functional; summary of the method: as §2
Mus musculus [13] = assay: Inhibition of peritoneal granulocyte count in zymosan-induced Swiss mouse peritoneal fluid at 100 mg/kg, po; format: functional; summary of the method: as §2

IC50 (Neutrophil [2]) [nM] | SMILES | Activity (Neutrophil [1]) [%] | Activity (Neutrophil [3]) | further results
33 | CCOC(=O)c1cnn(CC(O)c2ccccc2)c1NC(=O)Nc1ccc(F)cc1 (stereo not given) | 90 | inactive | –
198 | CCOC(=O)c1cnn(CC(O)c2ccccc2)c1NC(=O)NCc1cccc(Br)c1 (stereo not given) | 90 | inactive | –
1780 | CCOC(=O)c1cnn(CC(O)c2ccccc2)c1NC(=O)NCc1ccccc1Br (stereo not given) | 90 | inactive | –
445 | CCOC(=O)c1cnn(CC(O)c2ccccc2)c1NC(=O)Nc1ccc(C)cc1 (stereo not given) | 90 | inactive | –
33 | CCOC(=O)c1cnn(CC(O)c2ccccc2)c1NC(=O)Nc1ccccc1F (stereo not given) | 90 | inactive | –
212 | CCOC(=O)c1cnn(CC(O)c2ccccc2)c1NC(=O)NCc1ccc(F)cc1 (stereo not given) | 90 | inactive | –
935 | CCOC(=O)c1cnn(CC(O)c2ccccc2)c1NC(=O)NCc1ccc(Cl)cc1 (stereo not given) | 90 | inactive | –
1240 | CCOC(=O)c1cnn(CC(O)c2ccccc2)c1NC(=O)NCc1ccccc1Cl (stereo not given) | 90 | inactive | –
1490 | CCOC(=O)c1cnn(CC(O)c2ccccc2)c1NC(=O)NCc1ccccc1F (stereo not given) | 90 | inactive | –
345 | CCOC(=O)c1cnn(CC(O)c2ccccc2)c1NC(=O)Nc1ccc(Cl)cc1 (stereo not given) | 90 | inactive | –
36 | CCOC(=O)c1cnn(CC(O)c2ccccc2)c1NC(=O)Nc1cccc(F)c1 (stereo not given) | 90 | inactive | % lymphocytes at 100 mg/kg (Mus musculus [9]): 28%; % granulocytes at 100 mg/kg (Mus musculus [10]): 62%; % monocytes at 100 mg/kg (Mus musculus [11]): 10%; inhibition in vivo at 100 mg/kg (Mus musculus [12]): 29%; inhibition in vivo at 100 mg/kg (Mus musculus [13]): 33%
3890 | CCOC(=O)c1cnn(CC(O)c2ccccc2)c1NC(=O)NCc1ccc(Br)cc1 (stereo not given) | 90 | inactive | –
570 | CCOC(=O)c1cnn(CC(O)c2ccccc2)c1NC(=O)NCc1cccc(Cl)c1 (stereo not given) | 90 | inactive | –
318 | CCOC(=O)c1cnn(CC(O)c2ccccc2)c1NC(=O)NCc1cccc(F)c1 (stereo not given) | 90 | inactive | –
92 | CCOC(=O)c1cnn(CC(O)c2ccccc2)c1NC(=O)Nc1ccc(Br)cc1 (stereo not given) | 90 | inactive | –

The next lines start with the molecule.

SMILES | IC50 (Neutrophil [2]) [nM] | Activity (Neutrophil [1]) [%] | Activity (Neutrophil [3]) | further results
CCOC(=O)c1cnn(CC(O)c2ccccc2)c1NC(=O)Nc1ccccc1OC (stereo not given) | 1200 | 90 | inactive | –
CCOC(=O)c1cnn(CC(O)c2ccccc2)c1NC(=O)N1CCOCC1 (stereo not given) | 950 | 90 | inactive | –
CCOC(=O)c1cnn(CC(O)c2ccccc2)c1NC(=O)Nc1cccc(Cl)c1 (stereo not given) | 1560 | 90 | inactive | –
CCOC(=O)c1cnn(CC(O)c2ccccc2)c1NC(=O)Nc1cccc(OC)c1 (stereo not given) | 1400 | 90 | inactive | –
CC(C)NC(=O)Nc1c(C(=O)O)cnn1CC(O)c1ccccc1 (stereo not given) | 251 | 90 | inactive | –
CCOC(=O)c1cnn(CC(O)c2ccccc2)c1NC(=O)N1CCN(C)CC1 (stereo not given) | 865 | 90 | inactive | –
C[C@@H]1C[C@H]2[C@@H]3CCC4=CC(=O)C=C[C@]4(C)[C@@]3(F)[C@@H](O)C[C@]2(C)[C@@]1(O)C(=O)CO [DEXAMETHASONE] | – | – | – | inhibition in vivo at 1 mg/kg (Mus musculus [4]): 62%; % granulocytes at 1 mg/kg (Mus musculus [5]): 42%; % monocytes at 1 mg/kg (Mus musculus [6]): 14%; % lymphocytes at 1 mg/kg (Mus musculus [7]): 44%; inhibition in vivo at 1 mg/kg (Mus musculus [8]): 33%
CCOC(=O)c1cnn(CC(O)c2ccccc2)c1NC(=O)Nc1cccc(C)c1 (stereo not given) | 398 | 90 | inactive | –
CCOCCNC(=O)Nc1c(C(=O)OCC)cnn1CC(O)c1ccccc1 (stereo not given) | 1000 | 90 | inactive | –
CCOC(=O)c1cnn(CC(O)c2ccccc2)c1NC(=O)N1CCCC1 (stereo not given) | 4950 | 90 | inactive | –
CC(C)NC(=O)Nc1c(C#N)cnn1CC(O)c1ccccc1 (stereo not given) | 35 | 90 | inactive | –
CCOC(=O)c1cnn(CC(O)c2ccccc2)c1NC(=O)N1CCN(Cc2ccccc2)CC1 (stereo not given) | – | 90 | inactive | –
CCOC(=O)c1cnn(CC(O)c2ccccc2)c1NC(=O)NCCc1ccccc1 (stereo not given) | 610 | 90 | inactive | –
CCOC(=O)c1cnn(CC(O)c2ccccc2)c1NC(=O)N1CCCCC1 (stereo not given) | 3090 | 90 | inactive | –
CCOC(=O)c1cnn(CC(O)c2ccccc2)c1NC(=O)Nc1cccc(Br)c1 (stereo not given) | 424 | 90 | inactive | –
N#Cc1cnn(CC(O)c2ccccc2)c1NC(=O)Nc1ccccc1 (stereo not given) | 225 | 90 | inactive | –
CC(C)NC(=O)Nc1ccnn1CC(O)c1ccccc1 (stereo not given) | 825 | 90 | inactive | –
CCOC(=O)c1cnn(CC(O)c2ccccc2)c1NC(=O)NC1CC1 (stereo not given) | 5520 | 90 | inactive | –
